Assay results reported in PubChem BioAssay.
Calls of active or inactive are those of the source.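 The calls were made as follows, unless noted: active = viability at or below 30% in both replicate assays; inconclusive = viability at or below 30% in just one of the two assays; inactive = the rest.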

Key:
[1] = Her2 expression decrease, cell viability multiplex – SKBR3 breast tumor cells, AlphaScreen, ATP viability, primary screen (AID 461;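 active = Her2 level under about 52% in both replicate screens, with viability over 70% of control, limit read from the data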;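 as to Her2 level: lower value means less Her2 protein in the cells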;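 as to viability: percent of carrier control wells set as 100% viability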); conditions: SKBR3 Her2 protein level, 18-24 h, measured here: SKBR3 viability, ATP luminescence, at 10 µM
[2] = target: Receptor tyrosine-protein kinase erbB-2 (Homo sapiens) (UniProt P04626); assay: as above; conditions: 18-24 h, at 10 µM, stronger effect = lower value
Chain of Receptor tyrosine-protein kinase erbB-2 (Homo sapiens) (P04626 whole entry, looked up): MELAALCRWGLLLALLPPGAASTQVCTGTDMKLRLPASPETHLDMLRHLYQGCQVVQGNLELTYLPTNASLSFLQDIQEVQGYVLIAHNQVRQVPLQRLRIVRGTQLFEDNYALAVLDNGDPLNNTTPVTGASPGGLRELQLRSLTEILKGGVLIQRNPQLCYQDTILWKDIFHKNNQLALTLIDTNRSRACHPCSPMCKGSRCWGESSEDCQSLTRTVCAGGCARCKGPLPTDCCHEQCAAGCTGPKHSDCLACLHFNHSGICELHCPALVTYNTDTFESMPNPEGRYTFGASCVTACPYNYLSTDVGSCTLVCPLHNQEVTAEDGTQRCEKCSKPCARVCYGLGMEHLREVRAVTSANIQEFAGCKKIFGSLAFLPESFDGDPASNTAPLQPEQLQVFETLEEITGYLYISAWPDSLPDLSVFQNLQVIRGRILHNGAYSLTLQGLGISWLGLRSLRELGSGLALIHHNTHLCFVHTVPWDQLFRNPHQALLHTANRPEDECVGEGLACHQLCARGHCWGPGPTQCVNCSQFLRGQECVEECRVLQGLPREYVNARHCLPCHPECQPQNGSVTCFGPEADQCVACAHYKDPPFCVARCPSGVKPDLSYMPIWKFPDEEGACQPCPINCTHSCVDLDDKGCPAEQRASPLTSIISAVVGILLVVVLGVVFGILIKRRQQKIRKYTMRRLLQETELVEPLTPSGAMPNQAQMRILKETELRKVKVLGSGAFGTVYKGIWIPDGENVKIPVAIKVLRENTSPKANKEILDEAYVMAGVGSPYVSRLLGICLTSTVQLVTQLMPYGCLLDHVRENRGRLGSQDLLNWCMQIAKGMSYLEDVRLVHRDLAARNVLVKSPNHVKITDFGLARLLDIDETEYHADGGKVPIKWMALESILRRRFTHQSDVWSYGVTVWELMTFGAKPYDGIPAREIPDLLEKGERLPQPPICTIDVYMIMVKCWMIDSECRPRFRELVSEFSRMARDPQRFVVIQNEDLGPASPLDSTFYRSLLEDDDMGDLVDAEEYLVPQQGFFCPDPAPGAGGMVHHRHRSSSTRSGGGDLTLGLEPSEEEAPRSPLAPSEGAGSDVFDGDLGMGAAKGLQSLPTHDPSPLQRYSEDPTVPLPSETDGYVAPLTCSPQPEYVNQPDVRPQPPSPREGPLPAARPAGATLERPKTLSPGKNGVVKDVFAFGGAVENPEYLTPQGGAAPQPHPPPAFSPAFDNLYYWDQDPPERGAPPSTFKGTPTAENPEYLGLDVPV

[3] = reduced viability of SK-BR-3 breast cancer cells – cell-based, 24 h, human, pilot screen (AID 572;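 active = viability at or below 10% of carrier control in both of two separate runs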;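 also: compound exposure lasted between 18 and 24 h rather than exactly 24 h; 100% = carrier-treated control wells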); conditions: SK-BR-3 viability, CellTiter-Glo luminescence, at 10 µM, stronger effect = lower value
[4] = HUVEC growth inhibition – cell-based, human, primary screen (AID 575); conditions: HUVEC proliferation, CellTiter-Glo luminescence, 72 h; at 10 µM; stronger effect = lower value;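 also: 100% = median of untreated cell wells with 0.1% DMSO on each plate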
Method in brief: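 Material: primary human umbilical vein endothelial cells / Schedule: 72 h exposure, 37 °C, 5% CO2, 30 min RT equilibration / Signal: ATP-based CellTiter-Glo luminescent read / Read-out basis: percent of median DMSO-control luminescence / Control set: 32 DMSO-only cell-control wells (high), 32 MePR drug-control wells (low) per plate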

[5] = H69AR cell proliferation blockers – human, duplicate replicates, primary screen (AID 580;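 active = viability at or under a set limit in both replicates, limit being median viability minus 3 SD, cut at about 48% in these data, passing the limit was not always enough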;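 also: 100% = mean luminescence of untreated wells and 0% = no signal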); conditions: H69AR lung tumor cells viability, ATP luminescence, 72 h; at 10 µM; stronger effect = lower value
[6] = MRP1 drug-resistance reversers in H69AR cells – cell-based, doxorubicin co-treatment, pilot screen (AID 601;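 active = viability loss from added drug above about 55%, and viability with drug at most 40%, in both replicates, limit read from the data, passing the limit was not always enough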); conditions: CellTiter-Glo, 72 h, at 10 µM; for differential viability (reversal): stronger effect = higher value
[7] = yeast transport mutant growth inhibition pilot in 384-well plates, post-Golgi transport modulator project (AID 636; in the data active = inhibition above about 31%); conditions: absorbance 615 nm, about 18 h, stronger effect = higher value
[8] = growth suppression of yeast trafficking mutant, preliminary HTS, modulators of trafficking downstream of Golgi apparatus project, 1536-format plate, OD 615 nm (AID 637; in the data active = inhibition above about 30%); conditions: yeast transport mutant growth, absorbance 615 nm, 18 h; stronger effect = higher value
[9] = H69AR cells + 2 uM doxorubicin, measured here: viability with 2 uM doxorubicin, stronger effect = lower value
[10] = H69AR cells, compound alone cytotoxicity

Cc1ccccc1CS(=O)(=O)CCC(=O)N1CCN(c2ccc(N3CCOCC3)nn2)CC1
viability [1]: 91.5% | Her2 level [2]: 81% (inactive) | viability [3]: 91.5% (inactive) | viability [4]: 97.1% (inactive) | viability [5]: 103% (inactive) | differential viability (reversal) ([6]; H69AR cells + 2 uM doxorubicin): 10.7% (inactive) | viability [6, 9]: 92.7% | viability [6, 10]: 103% | inhibition [7]: -2.24% (inactive) | inhibition [8]: -0.73% (inactive)

Cc1cccc(-n2nnc(C(=O)NCc3ccccc3)c2N)c1
viability [1]: 110% | Her2 level [2]: 84.5% (inactive) | viability [3]: 110% (inactive) | viability [4]: 102% (inactive) | viability [5]: 90.4% (inactive) | differential viability (reversal) ([6]; H69AR cells + 2 uM doxorubicin): 3.36% (inactive) | viability [6, 9]: 87% | viability [6, 10]: 90.4% | inhibition [7]: 0.92% (inactive) | inhibition [8]: -3.45% (inactive)

COc1ccc(CCNc2nc(N3CCOCC3)nc(N3CCOCC3)n2)cc1OC
viability [1]: 81% | Her2 level [2]: 91% (inactive) | viability [3]: 81% (inactive) | viability [4]: 108% (inactive) | viability [5]: 96.7% (inactive) | differential viability (reversal) ([6]; H69AR cells + 2 uM doxorubicin): 2.03% (inactive) | viability [6, 9]: 94.6% | viability [6, 10]: 96.7% | inhibition [7]: 0.4% (inactive) | inhibition [8]: -4.84% (inactive)

CCOC(=O)Cn1c(=N)n(CCOc2cccc(C)c2)c2ccccc21
viability [1]: 121% | Her2 level [2]: 106% (inactive) | viability [3]: 121% (inactive) | viability [4]: 99.6% (inactive) | viability [5]: 85.9% (inactive) | differential viability (reversal) ([6]; H69AR cells + 2 uM doxorubicin): 1% (inactive) | viability [6, 9]: 84.9% | viability [6, 10]: 85.9% | inhibition [7]: -6.67% (inactive) | inhibition [8]: -0.79% (inactive)

CCn1c(=O)cc(SCC(=O)N2CCN(C3CCCCC3)CC2)c2ccccc21
viability [1]: 88.5% | Her2 level [2]: 77% (inactive) | viability [3]: 88.5% (inactive) | viability [4]: 79.2% (inactive) | viability [5]: 83.5% (inactive) | differential viability (reversal) ([6]; H69AR cells + 2 uM doxorubicin): 7.01% (inactive) | viability [6, 9]: 76.5% | viability [6, 10]: 83.5% | inhibition [7]: -0.92% (inactive) | inhibition [8]: 0.18% (inactive)

O=C1CCCc2c1cc(C(=O)NCc1ccco1)c(=O)n2-c1ccc(Cl)cc1
viability [1]: 88% | Her2 level [2]: 110% (inactive) | viability [3]: 88% (inactive) | viability [4]: 80.8% (inactive) | viability [5]: 93.5% (inactive) | differential viability (reversal) ([6]; H69AR cells + 2 uM doxorubicin): 13% (inactive) | viability [6, 9]: 80.5% | viability [6, 10]: 93.5% | inhibition [7]: -4.8% (inactive) | inhibition [8]: -3.39% (inactive)

O=C(O)[C@@H]1CCCN1c1ncnc2sc3c(c12)CCC3
viability [1]: 128% | Her2 level [2]: 100% (inactive) | viability [3]: 128% (inactive) | viability [4]: 98.3% (inactive) | viability [5]: 106% (inactive) | differential viability (reversal) ([6]; H69AR cells + 2 uM doxorubicin): 3.99% (inactive) | viability [6, 9]: 102% | viability [6, 10]: 106% | inhibition [7]: -6.8% (inactive) | inhibition [8]: 0.32% (inactive)

COc1ccc(C(=O)NCCn2ccc3ccccc32)c(OC)c1
viability [1]: 95% | Her2 level [2]: 81% (inactive) | viability [3]: 95% (inactive) | viability [4]: 88.7% (inactive) | viability [5]: 87.7% (inactive) | differential viability (reversal) ([6]; H69AR cells + 2 uM doxorubicin): -0.23% (inactive) | viability [6, 9]: 87.9% | viability [6, 10]: 87.7% | inhibition [7]: -6.49% (inactive) | inhibition [8]: 1.11% (inactive)

COc1ccc(N2CCN(C(=O)COc3ccc4ccccc4c3)CC2)cc1
viability [1]: 77.5% | Her2 level [2]: 86.5% (inactive) | viability [3]: 77.5% (inactive) | viability [4]: 84.8% (inactive) | viability [5]: 108% (inactive) | differential viability (reversal) ([6]; H69AR cells + 2 uM doxorubicin): 17.1% (inactive) | viability [6, 9]: 90.8% | viability [6, 10]: 108% | inhibition [7]: -6.35% (inactive) | inhibition [8]: 3.11% (inactive)

COc1cccc(C(=O)Nc2ccc(C)cc2)c1
viability [1]: 99% | Her2 level [2]: 102% (inactive) | viability [3]: 99% (inactive) | viability [4]: 84.6% (inactive) | viability [5]: 92.3% (inactive) | differential viability (reversal) ([6]; H69AR cells + 2 uM doxorubicin): 3.96% (inactive) | viability [6, 9]: 88.3% | viability [6, 10]: 92.3% | inhibition [7]: -3.47% (inactive) | inhibition [8]: -7.46% (inactive)

NCc1cccc(-n2cccn2)c1
viability [1]: 110% | Her2 level [2]: 103% (inactive) | viability [3]: 110% (inactive) | viability [4]: 93.2% (inactive) | viability [5]: 82.6% (inactive) | differential viability (reversal) ([6]; H69AR cells + 2 uM doxorubicin): -10.1% (inactive) | viability [6, 9]: 92.8% | viability [6, 10]: 82.6% | inhibition [7]: -3.64% (inactive) | inhibition [8]: -2.7% (inactive)

Cc1cc(NC(=O)CSc2ccc3nnc(-c4cccc(F)c4)n3n2)no1
viability [1]: 108% | Her2 level [2]: 102% (inactive) | viability [3]: 108% (inactive) | viability [4]: 103% (inactive) | viability [5]: 94.6% (inactive) | differential viability (reversal) ([6]; H69AR cells + 2 uM doxorubicin): 8.17% (inactive) | viability [6, 9]: 86.4% | viability [6, 10]: 94.6% | inhibition [7]: -4.19% (inactive) | inhibition [8]: -4.17% (inactive)

COc1ccc(C(NC(=O)C(C)(C)C)NC(=O)C(C)(C)C)cc1
viability [1]: 86% | Her2 level [2]: 99.5% (inactive) | viability [3]: 86% (inactive) | viability [4]: 111% (inactive) | viability [5]: 91.7% (inactive) | differential viability (reversal) ([6]; H69AR cells + 2 uM doxorubicin): 6.21% (inactive) | viability [6, 9]: 85.5% | viability [6, 10]: 91.7% | inhibition [7]: -5.32% (inactive) | inhibition [8]: -0.32% (inactive)

Cc1ccc(C)c(N2CCN(S(=O)(=O)c3ccc4c(c3)OCCO4)CC2)c1
viability [1]: 97.5% | Her2 level [2]: 96.5% (inactive) | viability [3]: 97.5% (inactive) | viability [4]: 99.2% (inactive) | viability [5]: 106% (inactive) | differential viability (reversal) ([6]; H69AR cells + 2 uM doxorubicin): 4.96% (inactive) | viability [6, 9]: 101% | viability [6, 10]: 106% | inhibition [7]: -4.81% (inactive) | inhibition [8]: -3.97% (inactive)

Cc1cnc(C(=O)OCC(=O)Nc2ccc(Cl)cc2Cl)cn1
viability [1]: 89.5% | Her2 level [2]: 100% (inactive) | viability [3]: 89.5% (inactive) | viability [4]: 90.5% (inactive) | viability [5]: 103% (inactive) | differential viability (reversal) ([6]; H69AR cells + 2 uM doxorubicin): 16.4% (inactive) | viability [6, 9]: 86.3% | viability [6, 10]: 103% | inhibition [7]: -8.49% (inactive) | inhibition [8]: 2.38% (inactive)

COc1cc2c(cc1OC)C(c1cccnc1)CC(=O)N2 (stereo not given)
viability [1]: 106% | Her2 level [2]: 95% (inactive) | viability [3]: 106% (inactive) | viability [4]: 82.2% (inactive) | viability [5]: 97.4% (inactive) | differential viability (reversal) ([6]; H69AR cells + 2 uM doxorubicin): 8.69% (inactive) | viability [6, 9]: 88.7% | viability [6, 10]: 97.4% | inhibition [7]: -1.73% (inactive) | inhibition [8]: -0.98% (inactive)
